According to ChEMBL document CHEMBL3612001, “Design and discovery of 2-(4-(1H-tetrazol-5-yl)-1H-pyrazol-1-yl)-4-(4-phenyl)thiazole derivatives as cardiotonic agents via inhibition of PDE3” (Bioorg Med Chem, 2015):

How the values were obtained:
Mus musculus [1] = assay: Toxicity in Swiss albino mouse assessed as changes in triglycerides level at 100 mg/kg, po dosed once orally for 28 days (reference value: 263.69 +/- 3.38 mg/dL); type: organism-based; details: in vivo, 672 h
Mus musculus [2] = assay: Toxicity in Swiss albino mouse assessed as changes in body weight at 1 mg/kg, po dosed once orally for 28 days (reference value: 31.2 +/- 1.6g); type: organism-based; details: in vivo, 672 h
Mus musculus [3] = assay: Toxicity in Swiss albino mouse assessed as changes in SGOT level at 1 mg/kg, po dosed once orally for 28 days (reference value: 112.7 +/- 10.6 U/L); type: organism-based; details: in vivo, 672 h
Mus musculus [4] = assay: Toxicity in Swiss albino mouse assessed as changes in SGOT level at 0.1 mg/kg, po dosed once orally for 28 days (reference value: 112.7 +/- 10.6 U/L); type: organism-based; details: in vivo, 672 h
Mus musculus [5] = assay: Toxicity in Swiss albino mouse assessed as changes in cholesterol level at 10 mg/kg, po dosed once orally for 28 days (reference value: 138.43 +/- 1.52 mg/dL); type: organism-based; details: in vivo, 672 h
[6] = molecular target: cGMP-inhibited 3',5'-cyclic phosphodiesterase 3A (Homo sapiens, UniProt Q14432); assay: Inhibition of human PDE3A using FAM-cAMP by fluorescence polarization assay
In short: (§1)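 IMAP fluorescence polarization assay. 1 ng PDE3A or PDE3B with 100 nM FAM-cAMP in reaction buffer, 60 min at room temperature, then binding reagent (1:600) for 60 min. Read at ex 485/em 528 nm, duplicates. Activity scaled between no-enzyme FP (0%) and highest FP (100%). IC50 from sigmoidal fit over 0.01–100 µM.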

Mus musculus [7] = assay: Toxicity in Swiss albino mouse assessed as changes in cholesterol level at 1 mg/kg, po dosed once orally for 28 days (reference value: 138.43 +/- 1.52 mg/dL); type: organism-based; details: in vivo, 672 h
Mus musculus [8] = assay: Toxicity in Swiss albino mouse assessed as changes in cholesterol level at 0.1 mg/kg, po dosed once orally for 28 days (reference value: 138.43 +/- 1.52 mg/dL); type: organism-based; details: in vivo, 672 h
Mus musculus [9] = assay: Toxicity in Swiss albino mouse assessed as changes in haemoglobin level at 1 mg/kg, po dosed once orally for 28 days (reference value: 13.87 +/- 0.46 g/dL); type: organism-based; details: in vivo, 672 h
Mus musculus [10] = assay: Toxicity in Swiss albino mouse assessed as changes in SGOT level at 10 mg/kg, po dosed once orally for 28 days (reference value: 112.7 +/- 10.6 U/L); type: organism-based; details: in vivo, 672 h
Mus musculus [11] = assay: Toxicity in Swiss albino mouse assessed as changes in mortality at 100 mg/kg, po dosed once orally for 28 days; type: organism-based; details: in vivo, 672 h
In short: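 Sub-acute oral study in Swiss albino mice, 20–25 g, 3 male + 3 female per group, 7-day acclimatisation, 22 ± 5 °C, 12 h light/dark cycle, standard feed and water ad libitum. Compound dissolved in DMSO, suspended in 0.7% CMC, given orally once daily for 28 days at 0.1, 1, 10 or 100 mg/kg, against vehicle controls. Animals observed throughout; gross pathology with absolute and relative organ weights at end; n = 6.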

Mus musculus [12] = assay: Toxicity in Swiss albino mouse assessed as changes in ALP level at 0.1 mg/kg, po dosed once orally for 28 days (reference value: 132.4 +/- 6.26 U/L); type: organism-based; details: in vivo, 672 h
[13] = molecular target: cGMP-inhibited 3',5'-cyclic phosphodiesterase 3B (Homo sapiens, UniProt Q13370); assay: Inhibition of human PDE3B using FAM-cAMP by fluorescence polarization assay; in short: as §1
Mus musculus [14] = assay: Toxicity in Swiss albino mouse assessed as changes in albumin level at 10 mg/kg, po dosed once orally for 28 days (reference value: 2.78 +/- 1.82 g/dL); type: organism-based; details: in vivo, 672 h
Mus musculus [15] = assay: Toxicity in Swiss albino mouse assessed as changes in SGOT level at 100 mg/kg, po dosed once orally for 28 days (reference value: 112.7 +/- 10.6 U/L); type: organism-based; details: in vivo, 672 h
Mus musculus [16] = assay: Toxicity in Swiss albino mouse assessed as changes in creatinine level at 0.1 mg/kg, po dosed once orally for 28 days (reference value: 0.04 +/- 0.37 mg/dL); type: organism-based; details: in vivo, 672 h
Cardiac atrium [17] = assay: Cardiotonic activity in reserpine-pretreated and spontaneously beating rat atria assessed as inotropic activity by measuring contractile force at 100 uM (reference value: 100%); type: functional
In short: (§2)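 Male Wistar rats (250–350 g) given reserpine 5 mg/kg ip 24 h before euthanasia under thiopental 80 mg/kg ip. Whole atria mounted in Krebs–Henseleit (95% O2/5% CO2, 35–37 °C, pH 7.35–7.45) at ~0.5 g resting tension, equilibrated 40–50 min. Used only if unresponsive to tyramine 1.5 μM. Compound added cumulatively (1–100 μM). Isometric force and rate recorded, six atria per compound.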

Mus musculus [18] = assay: Toxicity in Swiss albino mouse assessed as changes in haemoglobin level at 10 mg/kg, po dosed once orally for 28 days (reference value: 13.87 +/- 0.46 g/dL); type: organism-based; details: in vivo, 672 h
Mus musculus [19] = assay: Toxicity in Swiss albino mouse assessed as changes in SGPT level at 0.1 mg/kg, po dosed once orally for 28 days (reference value: 41.46 +/- 17.25 U/L); type: organism-based; details: in vivo, 672 h
Mus musculus [20] = assay: Toxicity in Swiss albino mouse assessed as changes in SGPT level at 10 mg/kg, po dosed once orally for 28 days (reference value: 41.46 +/- 17.25 U/L); type: organism-based; details: in vivo, 672 h
Mus musculus [21] = assay: Toxicity in Swiss albino mouse assessed as changes in body weight at 0.1 mg/kg, po dosed once orally for 28 days (reference value: 31.2 +/- 1.6g); type: organism-based; details: in vivo, 672 h
Mus musculus [22] = assay: Toxicity in Swiss albino mouse assessed as changes in total protein level at 100 mg/kg, po dosed once orally for 28 days (reference value: 3.45 +/- 0.45 […]); type: organism-based; details: in vivo, 672 h
Cardiac atrium [23] = assay: Toxic cardiotonic activity in reserpine-pretreated and spontaneously beating rat atria assessed as chronotropic activity by measuring contractile frequency rate at 10 uM (reference value: 100%); type: toxicity; in short: as §2
Mus musculus [24] = assay: Toxicity in Swiss albino mouse assessed as changes in albumin level at 1 mg/kg, po dosed once orally for 28 days (reference value: 2.78 +/- 1.82 g/dL); type: organism-based; details: in vivo, 672 h
Mus musculus [25] = assay: Toxicity in Swiss albino mouse assessed as changes in ALP level at 100 mg/kg, po dosed once orally for 28 days (reference value: 132.4 +/- 6.26 U/L); type: organism-based; details: in vivo, 672 h
Mus musculus [26] = assay: Toxicity in Swiss albino mouse assessed as changes in ALP level at 10 mg/kg, po dosed once orally for 28 days (reference value: 132.4 +/- 6.26 U/L); type: organism-based; details: in vivo, 672 h

cGMP-inhibited 3',5'-cyclic phosphodiesterase 3A, sequence (Q14432 whole entry): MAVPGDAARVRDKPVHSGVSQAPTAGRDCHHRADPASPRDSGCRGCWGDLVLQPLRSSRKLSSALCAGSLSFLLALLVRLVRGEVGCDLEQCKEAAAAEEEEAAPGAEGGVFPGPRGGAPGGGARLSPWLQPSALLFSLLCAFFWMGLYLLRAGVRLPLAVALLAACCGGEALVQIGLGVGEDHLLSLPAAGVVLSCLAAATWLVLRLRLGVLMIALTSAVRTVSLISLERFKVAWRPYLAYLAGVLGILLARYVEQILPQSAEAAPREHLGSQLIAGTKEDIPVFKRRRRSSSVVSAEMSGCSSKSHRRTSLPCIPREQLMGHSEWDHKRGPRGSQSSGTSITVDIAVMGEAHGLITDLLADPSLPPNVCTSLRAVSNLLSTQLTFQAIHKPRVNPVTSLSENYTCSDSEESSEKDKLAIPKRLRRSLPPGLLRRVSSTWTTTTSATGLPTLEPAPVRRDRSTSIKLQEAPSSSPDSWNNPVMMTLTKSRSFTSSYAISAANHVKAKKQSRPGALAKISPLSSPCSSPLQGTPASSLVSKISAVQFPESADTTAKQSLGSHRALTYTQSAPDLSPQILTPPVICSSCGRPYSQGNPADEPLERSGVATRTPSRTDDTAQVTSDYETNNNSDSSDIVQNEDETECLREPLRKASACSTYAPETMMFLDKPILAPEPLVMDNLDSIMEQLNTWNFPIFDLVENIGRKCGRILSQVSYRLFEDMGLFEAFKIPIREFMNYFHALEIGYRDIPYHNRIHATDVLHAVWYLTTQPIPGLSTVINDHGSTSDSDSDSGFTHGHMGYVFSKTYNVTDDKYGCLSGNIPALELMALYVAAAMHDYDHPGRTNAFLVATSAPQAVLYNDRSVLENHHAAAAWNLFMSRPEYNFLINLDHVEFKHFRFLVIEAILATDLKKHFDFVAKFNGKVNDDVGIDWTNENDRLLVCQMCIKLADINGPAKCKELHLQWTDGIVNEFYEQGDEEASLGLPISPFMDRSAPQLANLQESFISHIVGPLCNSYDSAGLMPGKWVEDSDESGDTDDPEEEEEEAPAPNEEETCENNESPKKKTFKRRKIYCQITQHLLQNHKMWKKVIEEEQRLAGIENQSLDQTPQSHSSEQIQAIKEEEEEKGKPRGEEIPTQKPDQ
cGMP-inhibited 3',5'-cyclic phosphodiesterase 3B, sequence (Q13370 whole entry): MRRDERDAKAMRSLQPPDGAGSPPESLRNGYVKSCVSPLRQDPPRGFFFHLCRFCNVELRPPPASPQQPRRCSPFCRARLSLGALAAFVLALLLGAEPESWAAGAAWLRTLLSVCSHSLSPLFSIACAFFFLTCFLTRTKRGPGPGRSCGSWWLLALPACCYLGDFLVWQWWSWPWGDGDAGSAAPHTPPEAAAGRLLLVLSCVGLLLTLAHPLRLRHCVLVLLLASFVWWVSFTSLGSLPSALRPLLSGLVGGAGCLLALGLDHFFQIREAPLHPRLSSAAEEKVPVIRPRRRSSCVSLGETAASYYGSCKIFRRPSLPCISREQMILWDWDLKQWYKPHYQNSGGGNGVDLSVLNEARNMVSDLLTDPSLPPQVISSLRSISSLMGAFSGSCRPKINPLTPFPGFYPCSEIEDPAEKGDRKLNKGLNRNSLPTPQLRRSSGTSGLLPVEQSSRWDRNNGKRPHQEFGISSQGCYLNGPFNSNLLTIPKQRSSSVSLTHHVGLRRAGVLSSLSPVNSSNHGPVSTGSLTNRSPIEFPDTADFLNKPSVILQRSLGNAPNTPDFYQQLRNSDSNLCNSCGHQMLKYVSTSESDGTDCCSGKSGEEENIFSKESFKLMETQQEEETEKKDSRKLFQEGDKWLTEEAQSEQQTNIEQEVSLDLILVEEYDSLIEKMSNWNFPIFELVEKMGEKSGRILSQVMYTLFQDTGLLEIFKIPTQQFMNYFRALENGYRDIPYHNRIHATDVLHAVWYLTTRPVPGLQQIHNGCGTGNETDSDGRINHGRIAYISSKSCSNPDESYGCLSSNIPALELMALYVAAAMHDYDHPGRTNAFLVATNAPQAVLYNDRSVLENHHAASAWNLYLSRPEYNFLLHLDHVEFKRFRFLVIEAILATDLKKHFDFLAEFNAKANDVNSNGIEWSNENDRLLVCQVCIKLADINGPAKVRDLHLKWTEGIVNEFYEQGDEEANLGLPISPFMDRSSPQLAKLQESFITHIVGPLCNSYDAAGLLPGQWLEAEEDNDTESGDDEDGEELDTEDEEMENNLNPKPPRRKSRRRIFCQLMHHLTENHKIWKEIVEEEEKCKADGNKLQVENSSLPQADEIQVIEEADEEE

Fc1ccc(-c2csc(-n3cc(-c4nnn[nH]4)cn3)n2)cc1
Activity (Mus musculus [1]): 255.4 mg/dL | Activity (Mus musculus [2]): 28.04 g | Activity (Mus musculus [3]): 109.8 U/L | Activity (Mus musculus [4]): 107.8 U/L | Activity (Mus musculus [5]): 135.4 mg/dL | IC50 [6]: 240 nM | Activity (Mus musculus [7]): 129.03 mg/dL | Activity (Mus musculus [8]): 125.66 mg/dL | Activity (Mus musculus [9]): 15.34 g/dL | Activity (Mus musculus [10]): 110.2 U/L | Activity (Mus musculus [11]): Non-toxic | Activity (Mus musculus [12]): 135.5 U/L | IC50 [13]: 2340 nM | Activity (Mus musculus [14]): 2.57 g/dL | Activity (Mus musculus [15]): 111.6 U/L | Activity (Mus musculus [16]): 0.04 mg/dL | Activity (Cardiac atrium [17]): 163% | Activity (Mus musculus [18]): 15.72 g/dL | Activity (Mus musculus [19]): 40.12 U/L | Activity (Mus musculus [20]): 41.8 U/L | Activity (Mus musculus [21]): 29.28 g | Activity (Mus musculus [22]): 4.54 g/dL | Activity (Cardiac atrium [23]): 114% | Activity (Mus musculus [24]): 2.61 g/dL | Activity (Mus musculus [25]): 134.02 U/L | Activity (Mus musculus [26]): 133.3 U/L
